rRNA inh HTS: reduced GFP signal of wild-type E. coli, primary screen, bacterial rRNA inhibitor project, GFP/RFP fluorescence, OD600, single point. E. coli WT GFP vs humanized-ribosome RFP mutants, 24 h; hits give low values; DMSO median 0, no signal -100. GFP signal change (wild-type ribosome), % (no concentration beside the values). actives 1.6% (n = 350,000);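 active = significant combined selectivity score with lowered wild-type GFP, culture density cut under 30%, mutant RFP and density less affected; inactive = any of these conditions unmet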
miR122 inh: miR-122 Renilla sensor signal increase in Huh7, primary screen, miR-122 inhibitor project, cell-based, single point, plate reader; Huh7 miR-122 Renilla luciferase sensor, 48 h; neutral wells = 0, positive control = 100; activation (reporter increase), % at 12.5 µM; actives 0.3% (n = 340,000); AID 602342, 2012;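 active = mean replicate activation score at least 90 and every replicate individually at or above 90; inconclusive = only one of the two criteria met; inactive = neither criterion met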;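 also: higher luciferase means less miR-122 activity so hits act as miR-122 inhibitors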
DENV2 CPE rescue: inhibitors of DENV2 cytopathic effect, primary screen, cell-based, plate reader, single concentration | DENV2-infected cells, cytopathic effect rescue | CPE inhibition, % at 9.99 µM | actives 1.7% (n = 350,000) | AID 651640, 2012; in the data active = CPE inhibition above about 20%, passing the limit was not always enough; inconclusive = no clear call, values can overlap the other calls; tested in BHK-21 cells;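 also: 0% = median of neutral control wells and 100% = median of positive control wells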
Cneo AK release: Cryptococcus neoformans cell lysis inducers, primary screen, AK release luminescence, single concentration; C. neoformans lysis, adenylate kinase release luminescence, 4 h; normalised: neutral wells 0, clomiphene wells 100; lysis activity, % at 15 µM; actives 0.2% (n = 360,000); AID 651654, 2012;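 active = mean lysis activity across replicates of at least 80%, whatever share of replicates individually reach that level; inactive = mean lysis activity below 80%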
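read-out = cell lysis signal | test system = log-phase Cryptococcus neoformans yeast cells | input = cells at 5 × 10^6 per mL | medium = fresh YPD growth medium | signal = luminescent adenylate kinase detection reagent | timing = 4 h at 37 °C static, read 1 h later | dosing = single dose | controls = Clomiphene as positive lysis control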
E-selectin induc: E-selectin induction in HUVECs, primary screen, imaging, HUVEC, immunofluorescence imaging, single point; AID 686992, 2013; normalized: neutral wells 0, TNF-alpha wells 100; P16581; activation, % at 7.58 µM; actives 0.37% (n = 260,000);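 active = mean E-selectin-positive cell signal at least 10% of the positive control, reached in at least 60% of replicates, without over 20% cell loss; inconclusive = no rule given, readout overlaps actives, possibly toxicity-flagged; inactive = the rest, including those meeting only one limit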
Target sequence (P16581 whole entry, looked up): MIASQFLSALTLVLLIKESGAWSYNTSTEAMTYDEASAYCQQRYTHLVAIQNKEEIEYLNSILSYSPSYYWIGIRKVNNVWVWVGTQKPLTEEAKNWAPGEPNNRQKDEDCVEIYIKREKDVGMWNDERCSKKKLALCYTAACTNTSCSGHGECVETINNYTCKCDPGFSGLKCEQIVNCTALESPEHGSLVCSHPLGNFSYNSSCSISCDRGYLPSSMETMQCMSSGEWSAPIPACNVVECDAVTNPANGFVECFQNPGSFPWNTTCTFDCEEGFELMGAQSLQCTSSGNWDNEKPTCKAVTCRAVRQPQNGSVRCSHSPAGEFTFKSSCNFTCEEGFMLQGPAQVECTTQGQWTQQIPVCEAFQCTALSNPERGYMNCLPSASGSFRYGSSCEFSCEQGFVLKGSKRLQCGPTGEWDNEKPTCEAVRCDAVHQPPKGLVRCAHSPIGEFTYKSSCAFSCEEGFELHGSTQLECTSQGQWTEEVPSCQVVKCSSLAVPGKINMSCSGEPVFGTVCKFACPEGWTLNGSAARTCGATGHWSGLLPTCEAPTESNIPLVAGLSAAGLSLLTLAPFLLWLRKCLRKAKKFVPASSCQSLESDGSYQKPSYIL
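Test system: HUVEC | Signal: Immunofluorescence imaging | Read-out: Percent E-selectin-positive cells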
* marks the source's active call; other numbers are inactive results; ? = inconclusive; · = no result shown; [ ] = dose if it differs, or a comment. Sampled rows, rich in hits. Any-hit rate of the full collection: about 3.1%.

SMILES	rRNA inh HTS	miR122 inh	DENV2 CPE rescue	Cneo AK release	E-selectin induc
CN(C)C1CN(Cc2cn(Cc3ccc(F)cc3)nn2)S(=O)(=O)C1 (stereo not drawn)	3.6	·	-5.0	·	-0.1
CCn1c(=O)c([N+](=O)[O-])c(N2CCSCC2)c2ccccc21	-33.5*	-7.6	2.5	-1.8	0.1
O=C(CN(C1CCCCC1)S(=O)(=O)c1ccccc1)NCc1cccnc1	·	·	·	3.0	·
O=C(COC(=O)COc1ccccc1)Nc1ncc([N+](=O)[O-])s1	-9.3	·	-1.9	·	0.5
COc1ccccc1-c1cn(CC[C@@H]2CC[C@H](NC(=O)Cc3ccccn3)[C@H](CO)O2)nn1	-0.9	·	40.2*	4.6	0.3
CC(C)(C)S(=O)N1Cc2cc(C(=O)NCc3ccc4c(c3)OCO4)nc(-c3cccc(-c4cccc(F)c4)c3)c2[C@@H]1CCO (stereo partly drawn)	4.6	·	23.9*	·	0.0
CC=Cc1ccc2n(c1=O)C[C@H]1[C@H](CO)[C@@H](C(=O)NCC3CC3)N(C(=O)CC3CC3)[C@@H]21 (mixture of isomers)	2.7	4.7[16.7 µM]	-7.4	-5.3	-0.1
COc1ccc(N2c3ccccc3CN(Cc3ccccc3)CC2Cc2cc(OC)c(OC)c(OC)c2)cc1 (stereo not drawn)	-5.5	0.6	-6.9	-0.3	-0.2
COCC(=O)NC[C@@H]1[C@@H](c2ccc(-c3ccccc3)cc2)[C@H](CO)N1C(C)=O	-1.0	12.1[16.7 µM]	40.6*	-0.7	9.6
O=C(Nc1ccc2c(c1)[C@@H]1C[C@@H](CC(=O)N3CCOCC3)O[C@@H](CO)[C@@H]1O2)NC1CCCCC1	-3.4	2.9[16.7 µM]	23.1*	-4.3	0.0
CCS(=O)(=O)N1CC2(C1)[C@@H](c1ccccc1)[C@@H](CO)N2C(=O)C1CCC1	-1.4	·	?	·	0.1
Cc1noc(C)c1COc1cccc(C(=O)Nc2ccc3c(c2)OCO3)c1	-17.4	0.2	-3.6	-1.0	1.8
O=C(COc1ccc(Cl)cc1)Nc1nc(-c2ccncc2)cs1	-0.2	-10.3	?	3.8	-0.2
Cc1cccc(N(C(=O)Cn2nnc(-c3ccccc3F)n2)C(C(=O)NC(C)(C)C)c2ccncc2)c1 (stereo not drawn)	8.0	·	5.4	·	·
CCOC(=O)C1CCCN(C(=O)C(=O)Nc2ccc3nc4n(c(=O)c3c2)CCCCC4)C1 (stereo not drawn)	-16.7*	-4.1	1.7	0.7	13.0
Cn1c(=O)c(C#N)c(-c2ccc(F)cc2)c2cc(C(=O)c3cc(Cl)cc(Cl)c3O)cnc21	-28.0*	-12.3	9.7	-2.0	0.6
COc1ccc(-c2nn(-c3ccccc3)cc2/C=C/C(=O)N2CCOCC2)cc1OC	-24.1*	-7.3	-1.0	·	·
Cc1cc(C)c(S(=O)(=O)Nc2ccc(Cl)cn2)c(C)c1	-31.1*	·	-2.7	0.2	-0.5
CCC(C)[C@H](NC(=O)[C@@H]1Cc2ccccc2CN1)C(=O)NCc1ccc(C)cc1 (stereo partly drawn)	2.1	-9.4	92.0*	-1.0	·
COCCCN1C(=O)C(CC(=O)NC2CCCCC2)CC(C(=O)N(C(C)C)C(C)C)=C1C (stereo not drawn)	1.6	-1.7	26.6*	-1.0	0.8
COc1ccccc1-c1ccc([C@@H]2[C@H](CO)N(C(=O)C3CC3)C23CN(C(C)=O)C3)cc1	1.8	·	-3.6	·	0.0
CN(C)C(=O)c1cccc(-c2ccccc2[C@H]2[C@@H](C#N)N(C(=O)C3CC3)[C@H]2CO)c1	1.7	·	42.9*	·	0.0
C[C@@H]1CN([C@@H](C)CO)C(=O)c2cccc(NC(=O)c3cnccn3)c2O[C@@H]1CN(C)S(=O)(=O)c1cn(C)cn1	1.0	-3.1[16.7 µM]	14.6	-1.5	0.0
CNC[C@@H]1Oc2ccc(NS(=O)(=O)c3ccc(Cl)cc3)cc2C(=O)N([C@H](C)CO)C[C@H]1C	4.6	2.1[16.7 µM]	-14.5	107.7*	·
COc1ccc(C#Cc2ccc([C@H]3[C@@H](CO)N4CCCCN(C(=O)Nc5ccc(F)cc5)C[C@H]34)cc2)cc1	-52.8	-8.9[16.7 µM]	31.4*	52.8	-0.1
SMILES	rRNA inh HTS	miR122 inh	DENV2 CPE rescue	Cneo AK release	E-selectin induc
Cc1noc(C)c1NC(=O)Nc1ccc2c(c1)CC(=O)N([C@H](C)CO)C[C@H](C)[C@@H](CN(C)C(=O)Nc1cccc3ccccc13)O2	-0.6	-6.7[16.7 µM]	·	·	0.0
c1ccc(CCN(Cc2ccccc2)Cc2nc(C3CC3)no2)cc1	10.8	·	2.7	·	-0.1
COc1ccc(OC)c(C(=O)Nc2ccc3[nH]ccc3c2)c1	-23.4*	·	-0.2	·	8.1
COc1ccc(CSC2=C(C#N)C(=O)NC3(CCCCC3)S2)cc1	-28.1*	·	10.3	-3.3	0.0
CN(C)CC(=O)N[C@H]1C=C[C@@H](CC(=O)O)O[C@@H]1CO	-1.0	·	-2.0	·	0.3
CCOc1cccc2sc(NC(=O)CC)nc12	-19.1*	3.4	-3.8	0.8	·
CCCNC(=O)N1[C@H](CO)[C@H](c2ccccc2-c2ccccc2)[C@@H]1C#N	6.0	·	108.7*	·	0.0
CC(C)NC(=O)Nc1ccc2c(c1)C(=O)N([C@@H](C)CO)C[C@H](C)[C@@H](CN(C)C(=O)CCC(F)(F)F)OCCCC[C@H](C)O2	0.2	9.8[16.7 µM]	-0.4	96.4*	0.1
COc1ccc2nc(/N=C\N(C)C)sc2c1	·	-8.3	·	-1.4	·
CCCNC(=O)[C@H]1[C@H](CO)[C@H]2Cn3c(cccc3=O)[C@@H]1N2Cc1cc(F)ccc1F	0.5	-4.2[16.7 µM]	-7.4	60.1	-0.1
CCN(CC)CCN(C(=O)c1ccc2c(c1)CCCC2)c1nc2ccc(C)cc2s1	-28.5	-2.8	3.7	0.1	·
Cc1cc(C)c(S(=O)(=O)NCCn2ccc3ccccc32)c(C)c1	4.5	125.9*	-3.5	-0.9	0.0
C[C@H](CO)N1C[C@H](C)[C@@H](CN(C)CC2CC2)Oc2ccc(NS(=O)(=O)c3cn(C)cn3)cc2C1=O	6.0	-2.9[16.7 µM]	32.7*	-3.1	-0.3
CO[C@H]1CN(C)C(=O)c2ccc(NC(=O)C3CC3)cc2OC[C@@H](C)N(C(=O)c2ccncc2)C[C@@H]1C	3.7	·	4.8	-6.1	-0.2
CC(C)NC(=O)N[C@H]1C=C[C@H](CC(=O)NCCN2CCCC2)O[C@H]1CO	7.6	·	-5.9	-0.8	0.0
COc1ccc(CN(C)C[C@@H]2Oc3ccc(NS(C)(=O)=O)cc3CC(=O)N([C@@H](C)CO)C[C@H]2C)cc1	0.2	-6.3[16.7 µM]	17.7	1.8	·
CN=c1scc(-c2ccc(F)cc2)n1/N=C/c1ccc(O)c(O)c1	-41.4*	·	3.0	·	·
CN(C)C(=O)C[C@H]1C=C[C@H](NC(=O)C2CCOCC2)[C@@H](CO)O1	-0.6	·	2.3	·	-0.2

From PubChem
